Laboratory results as given in PubChem BioAssay AID2539 (The Scripps Research Institute Molecular Screening Center, 2010).
Activity calls are given as the source filed them.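 The calls were made as follows: active = at least 50% inhibition of the cell reactive oxygen species light signal; inactive = the rest.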

Legend:
Experiment in all cases: inhibition of NOX2, NOX3, NOX4 ROS production, late-stage follow-up, selectivity assay for NOX1 inhibitor project, cell-based, HEK293 transfected, luminol chemiluminescence, powder samples (AID 2539)
[1] = biological target: NADPH oxidase 2 (Homo sapiens) (UniProt P04839); details: HEK293 transfected NOX2/3/4, luminol ROS chemiluminescence; NOX2; at 10 µM; stronger effect = higher value
NADPH oxidase 2 (Homo sapiens), sequence (P04839 whole entry, looked up): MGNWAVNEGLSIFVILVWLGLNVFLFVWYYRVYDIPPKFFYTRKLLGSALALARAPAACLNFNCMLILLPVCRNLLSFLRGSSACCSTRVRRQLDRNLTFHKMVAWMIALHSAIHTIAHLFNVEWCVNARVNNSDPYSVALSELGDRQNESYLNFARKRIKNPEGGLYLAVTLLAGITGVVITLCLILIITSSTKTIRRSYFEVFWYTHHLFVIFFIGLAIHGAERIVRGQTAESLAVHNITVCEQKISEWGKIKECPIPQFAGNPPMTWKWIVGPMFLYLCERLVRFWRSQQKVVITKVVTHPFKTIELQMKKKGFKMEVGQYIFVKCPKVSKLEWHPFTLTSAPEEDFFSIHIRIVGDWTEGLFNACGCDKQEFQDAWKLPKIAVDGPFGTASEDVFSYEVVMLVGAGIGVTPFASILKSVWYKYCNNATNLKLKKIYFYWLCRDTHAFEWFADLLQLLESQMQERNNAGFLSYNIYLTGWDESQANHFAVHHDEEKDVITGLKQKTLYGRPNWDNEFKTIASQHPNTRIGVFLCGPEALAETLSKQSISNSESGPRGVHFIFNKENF
Method in brief: (§1)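 Material: transfected HEK/293 cells expressing NOX2, NOX3 or NOX4 / Reagent: luminol with horseradish peroxidase as ROS probe / Doses: single compound dose of 10 µM / Times: compounds added 16 h post-transfection, 2 h before probe / Measured by: luminol/HRP chemiluminescence reporting cellular ROS / Replicates: each compound tested in triplicate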

[2] = biological target: NADPH oxidase 3 (Homo sapiens) (UniProt Q9HBY0); details: HEK293 transfected NOX2/3/4, luminol ROS chemiluminescence; NOX3; at 10 µM; stronger effect = higher value
NADPH oxidase 3 (Homo sapiens), sequence (Q9HBY0 whole entry, looked up): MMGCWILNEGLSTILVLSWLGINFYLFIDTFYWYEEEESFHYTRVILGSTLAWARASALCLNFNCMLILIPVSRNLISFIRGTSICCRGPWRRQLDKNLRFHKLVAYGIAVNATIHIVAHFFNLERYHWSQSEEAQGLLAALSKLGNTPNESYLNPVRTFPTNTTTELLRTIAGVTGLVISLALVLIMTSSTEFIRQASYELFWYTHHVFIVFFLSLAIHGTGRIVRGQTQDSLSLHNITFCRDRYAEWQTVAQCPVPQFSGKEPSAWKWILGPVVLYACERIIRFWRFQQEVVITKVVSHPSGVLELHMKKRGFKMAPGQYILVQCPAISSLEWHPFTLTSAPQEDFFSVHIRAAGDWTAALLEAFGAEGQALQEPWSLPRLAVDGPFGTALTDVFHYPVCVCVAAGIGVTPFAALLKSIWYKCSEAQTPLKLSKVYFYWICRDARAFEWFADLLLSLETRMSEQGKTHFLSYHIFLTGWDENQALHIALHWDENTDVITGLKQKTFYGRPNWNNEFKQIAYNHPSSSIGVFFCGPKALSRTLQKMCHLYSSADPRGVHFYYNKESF
Method in brief: as §1

[3] = biological target: NADPH oxidase 4 (Homo sapiens) (UniProt Q9NPH5); details: HEK293 transfected NOX2/3/4, luminol ROS chemiluminescence; NOX4; at 10 µM; stronger effect = higher value
NADPH oxidase 4 (Homo sapiens), sequence (Q9NPH5 whole entry, looked up): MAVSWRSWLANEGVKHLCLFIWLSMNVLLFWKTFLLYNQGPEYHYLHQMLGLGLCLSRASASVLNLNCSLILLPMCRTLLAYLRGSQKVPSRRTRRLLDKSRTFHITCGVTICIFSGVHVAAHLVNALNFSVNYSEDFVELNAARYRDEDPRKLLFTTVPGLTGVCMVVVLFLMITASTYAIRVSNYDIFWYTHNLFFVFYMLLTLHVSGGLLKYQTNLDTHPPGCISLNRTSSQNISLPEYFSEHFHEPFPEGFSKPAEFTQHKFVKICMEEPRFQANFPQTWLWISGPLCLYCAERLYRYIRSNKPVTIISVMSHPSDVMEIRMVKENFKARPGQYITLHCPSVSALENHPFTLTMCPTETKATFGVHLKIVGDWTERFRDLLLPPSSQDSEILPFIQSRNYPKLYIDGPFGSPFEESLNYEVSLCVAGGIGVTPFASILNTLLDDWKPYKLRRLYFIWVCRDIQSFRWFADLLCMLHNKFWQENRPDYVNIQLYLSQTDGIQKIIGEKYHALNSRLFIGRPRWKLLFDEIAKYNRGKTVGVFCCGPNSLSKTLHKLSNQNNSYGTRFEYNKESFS
Method in brief: as §1

Row | Compound | inhibition [1] | inhibition [2] | inhibition [3]
1 | COc1cc(-c2nc(-c3ccccc3)c(-c3ccccc3)[nH]2)ccc1O | -7% (inactive) | 61% | 61%
2 | c1ccc2c(c1)Nc1nc3ccccc3nc1N2 | 2% (inactive) | -24% (inactive) | -24% (inactive)
3 | O=C(Oc1ccccc1N1CCCCC1)c1sc2ccccc2c1Cl | -3% (inactive) | 3% (inactive) | 3% (inactive)

Other lines, results leading:

Row | inhibition [1] | inhibition [2] | inhibition [3] | Compound
4 | 6% (inactive) | 25% (inactive) | 25% (inactive) | Cc1cc(Cl)ccc1NC(=S)NNC(=S)Nc1ccc(F)cc1
5 | 20% (inactive) | 10% (inactive) | 10% (inactive) | FC(F)(F)c1ccc2c(c1)Nc1ccccc1S2
6 | 32% (inactive) | 52% | 52% | CN(C)c1ccc(NC(=O)Nc2ccc(OCc3ccccc3)cc2)cc1
7 | 19% (inactive) | 3% (inactive) | 3% (inactive) | CN(C)c1ccc(/C=N/Nc2c(Cl)cncc2Cl)cc1
